The values that follow come from ChEMBL document CHEMBL2375357, “Design, synthesis and cytotoxicity of cell death mechanism of rotundic acid derivatives” (Bioorg Med Chem Lett, 2013).

Holding throughout (assay type): functional, cell-based
Test [1] relates to HeLa. Nature of the test: Cytotoxicity against human HeLa cells after 24 hrs by MTT assay. The method in brief: (§1)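 MTT antiproliferative assay on human tumour lines A-375 (melanoma), SPC-A1 (lung adenocarcinoma), HeLa (cervical), HepG2 (hepatoma) and NCI-H446 (small cell lung cancer). Parent rotundic acid run alongside as positive control. IC50 given as mean ± SD, n = 3, each experiment repeated at least three times. Values above 100 μM reported as >100.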

Test [2] in a line: Cytotoxicity against human SPC-A1 cells after 24 hrs by MTT assay. Conditions: SPCA1, 24 h. An outline of the steps:
as §1
For orientation: Tetrazolium assays rely on reduction of a dye to a coloured formazan, in cell work by metabolically active cells.

For another test, the system named is NCI-H446. Nature of the test: Cytotoxicity against human NCI-H446 cells after 24 hrs by MTT assay. As to conditions: NCI-H446, 24 h. An outline of the steps: as §1
The next test relates to HepG2. Nature of the test: Cytotoxicity against human HepG2 cells after 24 hrs by MTT assay. As to conditions: HepG2, 24 h. An outline of the steps:
as §1

A further test deals with A-375. Kind of test: Cytotoxicity against human A375 cells after 24 hrs by MTT assay. As to conditions: A-375, 24 h. An outline of the steps: as §1
The test system of test [3] is HeLa. Kind of test: Induction of apoptosis in human HeLa cells assessed as increase in cytochrome C expression after 24 hrs by Western blot analysis. An outline of the steps: (§2)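 HeLa cells treated 24 h at 10, 20 and 40 μM. Cisplatin (10 μg/ml) served as positive-control treatment, with an untreated control group for comparison. Bax, Bcl-2, cytochrome C, caspase-3 and cleaved caspase-3 protein levels detected by western blot. Bax/Bcl-2 ratio derived from the band levels. Significance tested against the control group.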
(A western blot detects proteins with antibodies after separation by electrophoresis.)

The test system of test [4] is HeLa. Kind of test: Induction of apoptosis in human HeLa cells assessed as increase in Bax expression after 24 hrs by Western blot analysis. An outline of the steps: as §2
The subject of test [5] is HeLa. Nature of the test: Induction of apoptosis in human HeLa cells assessed as decrease in Bcl2 expression after 24 hrs by Western blot analysis. The method in brief:
as §2

Test [6] deals with HeLa. Kind of test: Induction of apoptosis in human HeLa cells assessed as increase in ratio of Bax to Bcl2 expression after 24 hrs by Western blot analysis. The method in brief: as §2
The subject of test [7] is HeLa. Kind of test: Induction of apoptosis in human HeLa cells assessed as increase in caspase 3 cleavage after 24 hrs by Western blot analysis. An outline of the steps:
as §2

Test [8] deals with HeLa. Nature of the test: Induction of apoptosis in human HeLa cells assessed as increase in caspase 3 expression at 10 to 40 uM after 24 hrs by Western blot analysis. An outline of the steps:
as §2

SMILES strings stand for the structures. Active and inactive are the calls of the source. The rule behind the calls is not given here.

As to `C[C@@H]1CC[C@]2(C(=O)Nc3ccccc3CO)CC[C@]3(C)C(=CC[C@@H]4[C@@]5(C)CC[C@H](O)[C@@](C)(CO)[C@@H]5CC[C@]43C)[C@@H]2[C@]1(C)O`, the IC50 (as a rule, the concentration that inhibits the measured activity by half) was 12.3 µM with HeLa [1]; above 100 µM in test [2]; 14 µM in the test with NCI-H446; above 100 µM in the test on HepG2; 19 µM in the test with A-375.

Consider `CC(=O)OC[C@@]1(C)[C@@H]2CC[C@]3(C)[C@H](CC=C4[C@H]5[C@](C(=O)Nc6ccccc6)(CC[C@@H](C)[C@@]5(C)O)CC[C@]43C)[C@@]2(C)CC[C@@H]1OC(C)=O`, for which the IC50 stood at 15.8 µM in the test with HeLa [1]; 16.2 µM in [2]; 24.8 µM in the test on NCI-H446; 22.2 µM with HepG2; 17.7 µM in the test on A-375.

`CC(=O)OCCNC(=O)[C@]12CC[C@@H](C)[C@@](C)(O)[C@H]1C1=CC[C@@H]3[C@@]4(C)CC[C@H](OC(C)=O)[C@@](C)(COC(C)=O)[C@@H]4CC[C@@]3(C)[C@]1(C)CC2`: the half-inhibitory concentration (IC50) with HeLa [1] came out at 5.39 µM; in [2] it was 9.37 µM; in the test with NCI-H446, 18.6 µM; in the test with HepG2, 4.44 µM; with A-375, 4.17 µM.

Regarding `CC(=O)OC[C@@]1(C)[C@@H]2CC[C@]3(C)[C@H](CC=C4[C@H]5[C@](C(=O)NCc6ccccc6)(CC[C@@H](C)[C@@]5(C)O)CC[C@]43C)[C@@]2(C)CC[C@@H]1OC(C)=O`, the IC50 was 19.2 µM in the test on HeLa [1]; 12.1 µM in [2]; 26.9 µM with NCI-H446; 19.5 µM with HepG2; 13.7 µM with A-375.

`CC(=O)OCc1ccccc1NC(=O)[C@]12CC[C@@H](C)[C@@](C)(O)[C@H]1C1=CC[C@@H]3[C@@]4(C)CC[C@H](OC(C)=O)[C@@](C)(COC(C)=O)[C@@H]4CC[C@@]3(C)[C@]1(C)CC2`: the IC50 with HeLa [1] is 4.27 µM; in [2] it was 13.2 µM; with NCI-H446, 69.7 µM; with HepG2 it was 12.3 µM; in the test on A-375, 9.12 µM.

As to `C[C@@H]1CC[C@]2(C(=O)NCCCO)CC[C@]3(C)C(=CC[C@@H]4[C@@]5(C)CC[C@H](O)[C@@](C)(CO)[C@@H]5CC[C@]43C)[C@@H]2[C@]1(C)O`, the IC50 was 17.7 µM in the test with HeLa [1]; 83.2 µM in test [2]; 20.9 µM in the test with NCI-H446; 77.3 µM in the test with HepG2; 12.5 µM in the test with A-375.

As for `C[C@@H]1CC[C@]2(C(=O)O)CC[C@]3(C)C(=CC[C@@H]4[C@@]5(C)CC[C@H](O)[C@@](C)(CO)[C@@H]5CC[C@]43C)[C@@H]2[C@]1(C)O` [ROTUNDIC ACID], the IC50 in the test on HeLa [1] was 31.9 µM; in [2] it was 84 µM; with NCI-H446, 11.4 µM; in the test with HepG2, 7.33 µM; in the test with A-375, 16.6 µM.

For `CC(=O)OC[C@@]1(C)[C@@H]2CC[C@]3(C)[C@H](CC=C4[C@H]5[C@](C(=O)NCCCO)(CC[C@@H](C)[C@@]5(C)O)CC[C@]43C)[C@@]2(C)CC[C@@H]1OC(C)=O`, the IC50 with HeLa [1] worked out at 6.97 µM; in test [2], 13.4 µM; with NCI-H446, 5.08 µM; with HepG2, 5.49 µM; with A-375, 3.28 µM.

For the compound `C[C@@H]1CC[C@]2(C(=O)Nc3ccccc3)CC[C@]3(C)C(=CC[C@@H]4[C@@]5(C)CC[C@H](O)[C@@](C)(CO)[C@@H]5CC[C@]43C)[C@@H]2[C@]1(C)O`, the IC50 in the test with HeLa [1] is 23.2 µM; in [2], above 100 µM; with NCI-H446, 70.8 µM; in the test on HepG2, 64.7 µM; in the test with A-375 it was 70.8 µM.

Turning to `CC(=O)OCC(C)NC(=O)[C@]12CC[C@@H](C)[C@@](C)(O)[C@H]1C1=CC[C@@H]3[C@@]4(C)CC[C@H](OC(C)=O)[C@@](C)(COC(C)=O)[C@@H]4CC[C@@]3(C)[C@]1(C)CC2` (stereo partly specified), the IC50 is 5.3 µM with HeLa [1]; 18.9 µM in test [2]; 14.7 µM in the test on NCI-H446; 9.12 µM in the test with HepG2; 5.1 µM with A-375.

`C[C@@H]1CC[C@]2(C(=O)NCCO)CC[C@]3(C)C(=CC[C@@H]4[C@@]5(C)CC[C@H](O)[C@@](C)(CO)[C@@H]5CC[C@]43C)[C@@H]2[C@]1(C)O`: the IC50 in the test on HeLa [1] is above 100 µM; in test [2], above 100 µM; in the test on NCI-H446, 24.7 µM; with HepG2 it was 45.6 µM; with A-375, 21.4 µM.

`CC(CO)NC(=O)[C@]12CC[C@@H](C)[C@@](C)(O)[C@H]1C1=CC[C@@H]3[C@@]4(C)CC[C@H](O)[C@@](C)(CO)[C@@H]4CC[C@@]3(C)[C@]1(C)CC2` (stereo partly specified): the IC50 in the test with HeLa [1] is 28.8 µM; in test [2], above 100 µM; in the test with NCI-H446, 39.8 µM; in the test on HepG2, 55.1 µM; in the test with A-375, 35.5 µM.

For the compound `CC(=O)OCCCNC(=O)[C@]12CC[C@@H](C)[C@@](C)(O)[C@H]1C1=CC[C@@H]3[C@@]4(C)CC[C@H](OC(C)=O)[C@@](C)(COC(C)=O)[C@@H]4CC[C@@]3(C)[C@]1(C)CC2`, the IC50 with HeLa [1] was determined as 4.31 µM; in test [2] it was 12 µM; in the test on NCI-H446 it was 12.8 µM; in the test with HepG2, 12 µM; with A-375 it was 10.1 µM.

`CC(=O)OC[C@@]1(C)[C@@H]2CC[C@]3(C)[C@H](CC=C4[C@H]5[C@](C(=O)NCCO)(CC[C@@H](C)[C@@]5(C)O)CC[C@]43C)[C@@]2(C)CC[C@@H]1OC(C)=O`: the IC50 came to 2.83 µM in the test with HeLa [1]; 3.61 µM in test [2]; 6.67 µM in the test with NCI-H446; 4.4 µM in the test with HepG2; 5.49 µM in the test on A-375. In addition, the result in the test with HeLa [3] and in the test on HeLa [8] was Active. The Activity result with HeLa [4], in the test with HeLa [5], in the test with HeLa [6] and with HeLa [7] was “Dose-dependent effect” each time.

Regarding `CC(=O)OC[C@@]1(C)[C@@H]2CC[C@]3(C)[C@H](CC=C4[C@H]5[C@](C(=O)Nc6ccccc6CO)(CC[C@@H](C)[C@@]5(C)O)CC[C@]43C)[C@@]2(C)CC[C@@H]1OC(C)=O`, the IC50 with HeLa [1] amounted to 3.32 µM; in test [2], 8.09 µM; in the test on NCI-H446, 7.03 µM; in the test on HepG2, 4.45 µM; in the test on A-375, 3.71 µM.

Consider `CC(=O)OC[C@@]1(C)[C@@H]2CC[C@]3(C)[C@H](CC=C4[C@H]5[C@](C(=O)NC(C)CO)(CC[C@@H](C)[C@@]5(C)O)CC[C@]43C)[C@@]2(C)CC[C@@H]1OC(C)=O` (stereo partly specified), for which the IC50 in the test on HeLa [1] is 11.3 µM; in [2], 12.9 µM; in the test with NCI-H446 it was 5.51 µM; with HepG2 it was 7.3 µM; with A-375 it was 4.77 µM.

As to `CC(=O)OC[C@@]1(C)[C@@H]2CC[C@]3(C)[C@H](CC=C4[C@H]5[C@](C(=O)O)(CC[C@@H](C)[C@@]5(C)O)CC[C@]43C)[C@@]2(C)CC[C@@H]1OC(C)=O`, the half-inhibitory concentration (IC50) in the test with HeLa [1] amounted to 13.1 µM; in [2] it was 23.2 µM; in the test on NCI-H446 it was 7.11 µM; with HepG2 it was 6.85 µM; in the test on A-375, 11.4 µM.

In the case of `C[C@@H]1CC[C@]2(C(=O)NCc3ccccc3)CC[C@]3(C)C(=CC[C@@H]4[C@@]5(C)CC[C@H](O)[C@@](C)(CO)[C@@H]5CC[C@]43C)[C@@H]2[C@]1(C)O`, the IC50 with HeLa [1] is 28.1 µM; in [2], above 100 µM; in the test on NCI-H446 it was above 100 µM; in the test on HepG2 it was above 100 µM; in the test on A-375 it was above 100 µM.
